Compound activity from PubChem BioAssay.
The list is not random: actives were taken first. Their share in the collection is about 3.7%.
procasp7 counter = procaspase-7 activators, primary screen, counter-screen for procaspase-3 activator project, biochemical, absorbance, HTS, human; Caspase-7 (Homo sapiens), P55210; recombinant procaspase-7, Ac-DEVD-pNA absorbance 405 nm; D23A/D198A/D206A triple mutant, cannot self-cleave; scale: DMSO 0, 5 µM enzyme 100; activation, % at 8.5 µM; actives 0.093% (n = 330,000); AID 463210, 2010;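 active = percent activation above the screen-wide mean plus 3 SD, cut at about 25% in these data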
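Assay system – Uncleavable procaspase-7 mutant enzyme · Quantity – 2 µM procaspase-7 mutant as dispensed · Times – 1 h preincubation, 2 h reaction · Dosing – single nominal 8.5 µM compound dose, 0.8% DMSO final · Buffer or medium – Zinc-free 50 mM HEPES buffer, pH 7.4, with NaCl and Triton X-100 · Detection – Epi-absorbance of released pNA at 405 nm, two timepoints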
aDG glyco up = activators of alpha-DG glycosylation, primary screen, uHTS, Pro5-aDG cells, AlphaScreen; alpha-DG glycosylation AlphaScreen (IIH6); 0% Pro5, 100% B10-LARGE cell signal; activation, % at 10 µM; actives 0.22% (n = 360,000);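 active = activation of at least 8% versus controls, or a plate z-score of at least 8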;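 also: Pro5 are CHO cells carrying HIG-tagged alpha-DG that lacks glycosylation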
MPTP inh = mitochondrial permeability transition pore inhibitors, primary screen, biochemical, isolated mouse mitochondria, absorbance; Ca2+ swelling absorbance, 30 min; inhibition, % at 10 µM; actives 1.4% (n = 360,000); AID 602449, 2012;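 active = inhibition of 50% or more, scaled per plate between neutral and stimulator controls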;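 also: 0% = DMSO wells given calcium and 100% = 1 mM EGTA wells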
GRIN3A LBD mod = binders of NR3A ligand-binding domain, primary screen, biophysical, differential scanning fluorimetry, uHTS; Glutamate receptor ionotropic, NMDA 3A (GRIN3A) ligand-binding domain; NR3A LBD differential scanning fluorimetry, Tm shift; 0% = protein alone, 100% = glycine-bound protein; Tm shift relative to glycine control, % at 25 µM; actives 2.5% (n = 340,000); AID 1259313, 2017;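 active = melting temperature shift of at least 10% of the positive control shift, at one fixed dose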
proCasp3 act = activators of human procaspase-3 D3A mutant, primary screen, biochemical, absorbance, PC-3 D3A mutant, single concentration. Caspase-3 (Homo sapiens), P42574. recombinant procaspase-3 D3A, Ac-DEVD-pNA absorbance 405 nm. activation, % at 8.5 µM. actives 0.11% (n = 330,000);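 active = activation above the mean of all tested compounds plus 3 SD, cut at about 21% in these data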;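 also: 0% = DMSO alone and 100% = DMSO wells spiked with extra 5 µM PC-3 D3A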
Target sequence (P42574 whole entry D9A/D28A/D175A): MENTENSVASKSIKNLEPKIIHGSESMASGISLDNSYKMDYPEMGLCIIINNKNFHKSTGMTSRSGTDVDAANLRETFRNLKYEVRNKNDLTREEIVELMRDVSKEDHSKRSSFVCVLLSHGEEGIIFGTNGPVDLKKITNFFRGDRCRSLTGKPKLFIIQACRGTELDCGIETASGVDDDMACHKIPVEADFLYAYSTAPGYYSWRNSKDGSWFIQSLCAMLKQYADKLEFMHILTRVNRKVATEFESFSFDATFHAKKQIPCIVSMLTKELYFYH
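Technique: 405 nm absorbance of p-nitroaniline, reads at 0 and 120 min; Test system: Procaspase-3 D3A mutant; Incubation: 1 h enzyme-compound preincubation, then 2 h substrate reaction, 25 °C; Repeats: singlicate, each compound tested once; Benchmarks: low control DMSO wells, high control DMSO plus 5 µM PC-3 D3A.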
Rh123 counter = fluorescence retest of MPTP screen hits in isolated mitochondria, single concentration | shares compounds with MPTP inh | membrane potential, Rhodamine 123 fluorescence | inhibition, % at 10 µM | actives 78% (n = 5,000); in the data active = inhibition above about 22%;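 also: 0% = DMSO vehicle and 100% = positive control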
MPTP swell DR = mitochondrial permeability transition pore inhibitors, dose response, biochemical, absorbance, uHTS hits; actives 58% (n = 780); isolated mitochondria swelling; shares compounds with MPTP inh; AID 651561, 2012; IC50, µM; in the data active = IC50 below about 20 µM
MPTP cs DR = fluorescent counter-screen in isolated mitochondria, dose response, counter-screen for MPTP inhibitor project, biochemical, fluorescence, uHTS hits; AID 651564, 2012; IC50, µM; actives 49% (n = 780); shares compounds with MPTP inh; isolated mitochondria counterscreen, fluorescence read-out; in the data active = IC50 below about 80 µM
The depositor's hits bear a star.

Screening O=c1[nH]nc(SCc2nnc(-c3cccc(Cl)c3)o2)n1C1CCCCC1 returned procasp7 counter 0, aDG glyco up 1, MPTP inh 73*, GRIN3A LBD mod -1, proCasp3 act -4 and Rh123 counter 33*.
For CCOC(=O)[C@]12CCCC=C1N(Cc1ccccc1)C(=O)[C@H](CC(=O)NCC13CC4CC(CC(C4)C1)C3)C2 the results were aDG glyco up 0 and MPTP inh -2.
Screening COc1cc(/C=C/c2noc(-c3ccccc3O)n2)ccc1OC(C)=O returned procasp7 counter 5, aDG glyco up 1, MPTP inh 3, GRIN3A LBD mod 0 and proCasp3 act 2.
Cn1c(=O)c2[nH]c(NN=Cc3cccc(Br)c3)nc2n(C)c1=O was read as aDG glyco up 0, MPTP inh 0 and GRIN3A LBD mod -27.
For CCOc1ccc(-c2c(C)sc3nc[nH]c(=O)c23)cc1 the results were procasp7 counter 9, aDG glyco up 0, MPTP inh 0, GRIN3A LBD mod 2 and proCasp3 act 10.
For COc1ccc(Cc2n[nH]c(=S)n2NC(=O)Nc2ccc(Cl)c(Cl)c2)cc1 the results were procasp7 counter -5, aDG glyco up 0, MPTP inh 92*, GRIN3A LBD mod 15*, proCasp3 act -13 and Rh123 counter 90*.
Screening O=c1cc(CSc2nnnn2-c2ccccc2)nc(Nc2ccc(F)cc2)[nH]1 returned procasp7 counter 10, aDG glyco up 0, MPTP inh 56*, GRIN3A LBD mod 9, proCasp3 act -4 and Rh123 counter 84*.
Screening N#Cc1c(NCCN)nc(-c2ccco2)c2c1CCCC2 returned procasp7 counter -16, aDG glyco up 0, MPTP inh 92*, GRIN3A LBD mod -6, proCasp3 act -9, Rh123 counter -2, MPTP swell DR 13* and MPTP cs DR >80.
Cn1c(CC(=O)Nc2ccc(Cl)c(Cl)c2)n[nH]c1=S was read as procasp7 counter 5, aDG glyco up 0, MPTP inh 0, GRIN3A LBD mod 1 and proCasp3 act -20.
For Cc1csc2ncnc(NNC(=O)c3ccc(Cl)cc3)c12 the results were procasp7 counter -3, aDG glyco up 1, MPTP inh 55*, GRIN3A LBD mod 0, proCasp3 act -5 and Rh123 counter 39*.
For COc1ccc(S(=O)(=O)N(CCc2ccccc2)CC(=O)N/N=C/c2ccc3c(c2)OCO3)cc1 the results were procasp7 counter -4, aDG glyco up 0, MPTP inh -2, GRIN3A LBD mod -8 and proCasp3 act -7.
N#C/C(=C\c1ccc(-c2ccccc2Cl)o1)C(=O)Nc1nc2ccccc2s1 was read as procasp7 counter -8, aDG glyco up 0, MPTP inh 74*, GRIN3A LBD mod 18*, proCasp3 act -2 and Rh123 counter 43*.
Screening COc1ccc([N+](=O)[O-])cc1NC(=O)C(C)NNC(=O)c1cccc([N+](=O)[O-])c1 (configuration not stated) returned procasp7 counter -5, aDG glyco up 0, MPTP inh 1, GRIN3A LBD mod -6 and proCasp3 act -4.
For Cc1cc(C)c(C)c(S(=O)(=O)N2CCC(C(=O)NCCCN3CCCC3=O)CC2)c1C the results were procasp7 counter -6, aDG glyco up -1, MPTP inh -1, GRIN3A LBD mod 0 and proCasp3 act -2.
